≈ marks a conversion by molar mass, not a printed value.
How the values were obtained:
Type in all cases: functional, organism-based
Candida albicans [1] = experiment: Antifungal activity against azole-sensitive Candida albicans by broth microdilution assay
Procedure, shortened: (§1)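 Follow-up panel of recent drug-resistant and drug-sensitive clinical Candida isolates, tested alongside quality control strains C. krusei ATCC 6258 and C. parapsilopsis ATCC 22019.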

Pichia kudriavzevii = experiment: Antifungal activity against azole-resistant Candida krusei by broth microdilution assay; procedure, shortened: as §1
Candida albicans [2] = experiment: Antifungal activity against polyene-resistant Candida albicans by broth microdilution assay; procedure, shortened: as §1
Candida albicans [3] = experiment: Antifungal activity against azole-resistant Candida albicans by broth microdilution assay; procedure, shortened: as §1
Nakaseomyces glabratus [4] = experiment: Antifungal activity against azole-resistant Candida glabrata by broth microdilution assay; procedure, shortened: as §1
Nakaseomyces glabratus [5] = experiment: Antifungal activity against polyene-resistant Candida glabrata by broth microdilution assay; procedure, shortened: as §1

Row | Compound | IC50 (Candida albicans [1]) [µg/mL] | IC50 (Pichia kudriavzevii) [µg/mL] | IC50 (Candida albicans [2]) [µg/mL] | IC50 (Candida albicans [3]) [µg/mL] | IC50 (Nakaseomyces glabratus [4]) [µg/mL] | IC50 (Nakaseomyces glabratus [5]) [µg/mL]
1 | Oc1cc2c(cc1O)[C@@H]1Oc3cc4c(cc3[C@@H]1CO2)OCO4 | 128 (≈ 426 µM) | 128 (≈ 426 µM) | 128 (≈ 426 µM) | 32 (≈ 107 µM) | 32 (≈ 107 µM) | 32 (≈ 107 µM)
2 | C[C@@H]1[C@H](O)[C@@H](C)/C=C/C=C/C=C/C=C/C=C/C=C/C=C/[C@H](O[C@@H]2O[C@H](C)[C@@H](O)[C@H](N)[C@@H]2O)C[C@@H]2O[C@](O)(C[C@@H](O)C[C@@H](O)[C@H](O)CC[C@@H](O)C[C@@H](O)CC(=O)O[C@H]1C)C[C@H](O)[C@H]2C(=O)O [AMPHOTERICIN B] | – | – | 3 (≈ 3.25 µM) | – | – | 4 (≈ 4.33 µM)
3 | Cc1c(O)c(C)c2c(c1O)C(=O)C[C@@H](c1ccc(O)cc1)O2 [FARREROL] | > 32 | > 32 | > 32 | > 32 | > 32 | > 32
4 | OC(Cn1cncn1)(Cn1cncn1)c1ccc(F)cc1F [FLUCONAZOLE] | 0.12 (≈ 0.392 µM) | 128 (≈ 418 µM) | – | 256 (≈ 836 µM) | 256 (≈ 836 µM) | –
5 | COc1cc2c(cc1O)C[C@H](c1cc3c(cc1O)OCO3)CO2 [HILDEGARDIOL] | > 128 | > 128 | > 128 | ≥ 64 | ≥ 64 | > 128
6 | C[C@@H](c1ncncc1F)[C@](O)(Cn1cncn1)c1ccc(F)cc1F [VORICONAZOLE] | 0.007 (≈ 0.02 µM) | 1 (≈ 2.86 µM) | – | 4 (≈ 11.5 µM) | 8 (≈ 22.9 µM) | –
